An excerpt weighted towards active compounds, which were near 1.1% of everything screened.
proCasp3 act = activators of human procaspase-3 D3A mutant, primary screen, biochemical, absorbance, PC-3 D3A mutant, single concentration; 0.11% of 330,000 active; activation, % at 8.5 µM; AID 463141, 2010; recombinant procaspase-3 D3A, Ac-DEVD-pNA absorbance 405 nm;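 active means activation above the mean of all tested compounds plus 3 SD, cut at about 21% in these data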;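 further: 0% = DMSO alone and 100% = DMSO wells spiked with extra 5 µM PC-3 D3A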
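Test system: Procaspase-3 D3A mutant, all three cleavage aspartates alanine | Dosing: Single dose, 8.5 µM nominal compound, 0.8% DMSO | Schedule: 1 h preincubation, 2 h reaction | Technique: 405 nm absorbance of p-nitroaniline, reads at 0 and 120 min | Repeats: One well per compound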
LYPLA2 counter = LYPLA2 inhibitors, primary screen, counter-screen for PME1 inhibitor project, biochemical, fluorescence polarization, FP-Rh probe ABPP. Acyl-protein thioesterase 2 (Homo sapiens), O95372. recombinant LYPLA2. inhibition, % at 5.9 µM. 0.38% of 320,000 active. AID 2177, 2009;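 active means inhibition above the screen-wide mean plus 3 SD, limit set per campaign, cut at about 26% in these data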;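 further: 0% = LYPLA2 with DMSO and 100% = wells lacking LYPLA2 enzyme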
LYPLA1 inh = LYPLA1 inhibitors, primary screen, counter-screen for PME1 inhibitor project, biochemical, fluorescence polarization, FP-Rh probe ABPP; inhibition, % at 5.9 µM; recombinant LYPLA1; 0.16% of 320,000 active; Acyl-protein thioesterase 1 (Homo sapiens), O75608; AID 2174, 2009;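 active means inhibition above the mean of all tested compounds plus 3 SD, set per campaign, cut at about 14% in these data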;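 further: inhibitors block serine hydrolase probe labeling of LYPLA1 so polarization falls; 0% = enzyme with DMSO and 100% = wells lacking LYPLA1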
proCasp7 act = procaspase-7 activators, primary screen, counter-screen for procaspase-3 activator project, biochemical, absorbance, HTS, human; recombinant procaspase-7, Ac-DEVD-pNA absorbance 405 nm; D23A/D198A/D206A triple mutant, cannot self-cleave; scale: DMSO 0, 5 µM enzyme 100; activation, % at 8.5 µM; 0.093% of 330,000 active;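 active means percent activation above the screen-wide mean plus 3 SD, cut at about 25% in these data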
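Assay system: Uncleavable procaspase-7 mutant enzyme | Input: 2 µM procaspase-7 mutant as dispensed | Timing: 1 h compound preincubation, 2 h substrate cleavage, 25 °C | Repeats: One well per compound | Control set: DMSO wells as 0%, DMSO with 5 µM added PC-7 as 100% | Technique: Epi-absorbance of released pNA at 405 nm, two timepoints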
PREPL inhibitor = PREPL enzyme inhibitors, primary screen, biochemical, fluorescence polarization; Prolyl endopeptidase-like (Homo sapiens), Q4J6C6; recombinant PREPL, fluorescence polarization activity-based probe; inhibition, % at 5.96 µM; 0.68% of 320,000 active; AID 2751, 2010; in the data active means inhibition above about 43%;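 further: 0% = enzyme with DMSO and 100% = wells lacking enzyme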
Target sequence (Q4J6C6 whole entry, looked up): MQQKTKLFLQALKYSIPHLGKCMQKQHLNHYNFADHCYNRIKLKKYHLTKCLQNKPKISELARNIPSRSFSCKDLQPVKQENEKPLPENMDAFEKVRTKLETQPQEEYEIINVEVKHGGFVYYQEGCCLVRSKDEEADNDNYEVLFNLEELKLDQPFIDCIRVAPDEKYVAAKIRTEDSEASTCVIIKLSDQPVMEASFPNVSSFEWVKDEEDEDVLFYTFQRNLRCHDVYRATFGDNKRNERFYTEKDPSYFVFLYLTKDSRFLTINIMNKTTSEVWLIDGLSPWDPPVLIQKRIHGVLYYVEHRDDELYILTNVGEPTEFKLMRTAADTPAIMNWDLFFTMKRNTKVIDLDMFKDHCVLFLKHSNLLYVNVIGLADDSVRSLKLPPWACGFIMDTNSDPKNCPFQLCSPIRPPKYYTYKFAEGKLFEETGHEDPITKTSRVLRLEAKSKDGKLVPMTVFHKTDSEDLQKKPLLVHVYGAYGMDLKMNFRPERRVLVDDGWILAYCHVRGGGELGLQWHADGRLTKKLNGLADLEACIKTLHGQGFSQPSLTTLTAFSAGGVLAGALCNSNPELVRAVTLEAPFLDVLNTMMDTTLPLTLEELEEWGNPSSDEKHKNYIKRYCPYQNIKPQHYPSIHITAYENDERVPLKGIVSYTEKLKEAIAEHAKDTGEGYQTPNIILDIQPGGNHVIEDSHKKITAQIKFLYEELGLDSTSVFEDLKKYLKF
LYPLA2 confirm = LYPLA2 inhibitors, retest, confirmation, counter-screen for PME1 inhibitor project, biochemical, fluorescence polarization, FP-Rh probe ABPP | shares compounds with LYPLA2 counter | recombinant LYPLA2 | inhibition, % at 5.9 µM | 72% of 1,100 active | AID 2232, 2010;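 active means mean inhibition across replicates above the hit cutoff set in the primary screen, cut at about 26% in these data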;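 further: blocked labeling of the enzyme by serine hydrolase FP-Rh probe lowers polarization; 0% = enzyme with DMSO and 100% = wells lacking LYPLA2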
* = called active by the depositor; nt = not tested or not shown.

SMILES	proCasp3 act	LYPLA2 counter	LYPLA1 inh	proCasp7 act	PREPL inhibitor	LYPLA2 confirm
NC(=O)C1CCN(CC(=O)Nc2ccccc2C(=O)NC2CC2)CC1	5.0	3.1	1.7	14.6	0.5	nt
COC(=O)Cc1ccc(NC(=O)c2ccc3c(c2)C(=O)N(Cc2cccnc2)C3=O)cc1	2.7	28.3*	3.5	-9.6	0.7	25.9*
C/C(=N/NC(=O)c1cc(C)[nH]n1)c1ccncc1	-0.1	4.8	-0.4	10.1	6.7	nt
O=C(Nc1ccc(N2CCN(C(=O)c3ccc(Cl)cc3)CC2)cc1)c1cccs1	-1.1	28.5*	-0.5	5.3	10.3	26.8*
CCCNC(=O)Cn1cnc2sc(C(=O)N3CCN(Cc4ccc5c(c4)OCO5)CC3)c(C)c2c1=O	12.7	-0.9	2.6	9.2	8.1	nt
O=C(Nc1ccc(C(=O)N2CCCCC2)cc1)c1ccccc1Br	-1.7	7.9	-0.2	-11.2	5.1	nt
COc1ccc(C2=C/C(=C\c3ccccc3OC(C)=O)C(=O)O2)cc1	12.2	4.5	-0.8	-14.4	2.6	nt
CCN(CC(=O)NCc1ccc(Cl)cc1)C(=O)CCOc1ccc(C)cc1	5.1	5.1	1.9	-5.0	-9.7	nt
O=C1COc2ccc(C(=O)COC(=O)c3ccc(Cl)cc3[N+](=O)[O-])cc2N1	10.2	26.5*	3.0	6.6	18.1	32.6*
O=C(C1=C[C@H](c2ccc3c(c2)OCO3)C[C@H](OCCCCO)O1)N1CCN(Cc2ccccc2)CC1	8.6	-3.8	-1.6	3.5	27.0	nt
COc1ccc(OC)c(-c2cc(C(=O)Nc3c(C)nn(Cc4ccccc4Cl)c3C)no2)c1	8.0	39.5*	-1.7	6.0	4.7	28.6*
CCOc1ccccc1NC(=O)NCc1ccco1	7.5	2.1	0.5	2.0	-7.5	nt
O=c1ccc(-c2ccccc2)nn1Cc1ccc(F)cc1Cl	7.8	35.4*	-3.4	5.9	-11.9	33.6*
COc1cccc(N2CCN(C(=O)C3CCN(S(=O)(=O)c4ccc5c(c4)CC(C)N5C(C)=O)CC3)CC2)c1 (stereo not drawn)	-0.2	40.3*	0.8	-4.3	12.1	49.3*
COc1ccc(NC(=O)CN2C(=O)COc3ccc(C)cc32)cc1	-2.4	-2.4	-1.3	4.3	-7.0	nt
CCN=C1SC(C(=O)Nc2cccc(Br)c2)CC(=O)N1CC (stereo not drawn)	7.1	26.4*	-0.4	-6.2	5.0	25.9*
CCN(CC)C(=O)c1ccc(S(=O)(=O)N2CCC(c3nc4ccccc4s3)CC2)cc1	6.0	27.2*	5.8	5.9	-13.2	15.6
O=C(c1ccc(F)cc1)C1CCN(CCn2c(=O)[nH]c3ccccc3c2=O)CC1	12.2	33.3*	8.4	7.6	21.5	36.1*
COc1ccc(C(=O)C(O)C(c2ccc(C)cc2)N2CCOCC2)cc1OC (stereo not drawn)	2.2	0.9	-2.8	-3.7	-5.0	nt
O=C(Nc1ccn(C2CC(OC(=O)c3ccccc3)C(CO)O2)c(=O)n1)c1ccccc1 (stereo not drawn)	4.4	26.0*	-3.2	6.0	-5.4	9.6
Cc1nn(CC(=O)Nc2ccc(Cl)cc2Cl)c(=O)c2ccccc12	5.8	4.3	1.0	3.4	-5.7	nt
CCCCCC1CC(CC(=O)Nc2ccc([N+](=O)[O-])cc2)OC1=O (stereo not drawn)	-6.0	34.6*	3.1	-1.2	-17.8	36.8*
N#Cc1cc([N+](=O)[O-])ccc1Oc1ccc(-c2nnco2)cc1	4.5	29.8*	9.5	1.7	9.3	20.5
Cc1ccc(Oc2coc3cc(OC(=O)c4cccs4)ccc3c2=O)cc1	-4.9	48.1*	1.5	6.6	38.6	43.8*

Screens: PubChem BioAssay, The Scripps Research Institute Molecular Screening Center
